Assay results collected from several papers.
Lines come from different studies, so protocols differ.

SMILES | cell line | assay | conditions | endpoint | result
O=C(/C=C(O)/C=C/c1ccc[nH]1)/C=C/c1c[nH]c2ccccc12 | CHO-K1 | cell growth or viability, SRB | 72 h | IC50 | 9.64 µM
Cc1cc(Nc2ccc(C(=O)N/N=C/c3ccccc3)cc2)c2cccc(O)c2n1 | SMMC-7721 | cell growth or viability, MTT | 20 µM | inhibition | 28.5%
C=CC(=O)N1CCN(c2nc(=O)n(-c3c(C)ccnc3C(C)C)c3nc(-c4c(O)cccc4F)c(F)cc23)[C@@H](C)C1 | NCI-H1437 | cell growth or viability, resazurin | 72 h | GI50 | > 10 µM
Clc1ccc(-c2nc3ccccc3[nH]2)c(Cl)c1 | human Rhabdomyosarcoma cell | cell growth or viability, MTT | 48 h | IC50 | 35 µM
COC(=O)c1ccc2c(c1)NC(=O)/C2=C(\Nc1ccc(N(C)C(=O)CN2CCN(C)CC2)cc1)c1ccccc1 | L929 | cell growth or viability, MTT | 10 µM, 24 h | inhibition | < 50%
Clc1ccccc1-c1nc2ccccc2[nH]1 | human Rhabdomyosarcoma cell | cell growth or viability, MTT | 48 h | IC50 | 42.4 µM
Cc1cc(=O)n(C)c2cc(N3C(=O)CC[C@H](NS(=O)(=O)CC(C)C)[C@H]3c3ccc(Cl)cc3)ccc12 | HL-60 | cell growth or viability | 7 days | EC50 | 5030 nM
CC(=O)Oc1ccc(/C=N/NC(=O)c2ccc(Nc3cc(C)nc4c(O)cccc34)cc2)cc1 | SMMC-7721 | cell growth or viability, MTT | 20 µM | inhibition | 14.1%
CC(=O)c1c(C)c2cnc(Nc3ccc(N4CCNCC4)cn3)nc2n(C2CCCC2)c1=O | HCC70 | cell growth or viability, resazurin |  | GI50 | > 5 µM
Cc1cc(Nc2ccc(C(=O)N/N=C/c3cc4ccccc4[nH]3)cc2)c2cccc(O)c2n1 | SMMC-7721 | cell growth or viability, MTT | 20 µM | inhibition | 54.3%
COc1cc(/C=C/C(=O)/C=C(O)/C=C/c2cccnc2)ccc1O | CHO-K1 | cell growth or viability, MTT | 72 h | IC50 | 21.4 µM
N#C[Se]CCOc1ccccc1Oc1ccccc1 | Vero | cell growth or viability | 72 h | CC50 | > 20 µM
C/C(=N\O)c1ccc(-c2ccc(F)cc2)c(Cl)c1O | NCI-H1299 | cell growth or viability, MTT | 30 µM, 48 h | viability | 69%
Cc1cc(Nc2ccc(C(=O)N/N=C/c3ccncc3)cc2)c2cccc(O)c2n1 | SMMC-7721 | cell growth or viability, MTT | 20 µM | inhibition | 17.1%
Cc1ccc2nc(-c3ccc(Cl)c(Cl)c3)n(Cc3ccccc3)c2c1 | human Rhabdomyosarcoma cell | cell growth or viability, MTT |  | IC50 | 78.9 µM
Cc1cc(Nc2ncc(Cl)c(Nc3ccccc3S(=O)(=O)C(C)C)n2)c(OC(C)C)cc1C1CCNCC1 | NCI-H3122 | cell growth or viability, MTT | 0.0032 µg/mL, 72 h | inhibition | 10.3%
c1ccc2c(-c3nc4ccccc4[nH]3)c3ccccc3cc2c1 | human Rhabdomyosarcoma cell | cell growth or viability, MTT | 48 h | IC50 | 7.66 µM
O=C(Cn1ccnc1[N+](=O)[O-])NCc1ccccc1 | Vero | cell growth or viability | 72 h | CC50 | > 10 µM
Cc1cc(Nc2ccc(C(=O)N/N=C/c3ccc(C)s3)cc2)c2cccc(O)c2n1 | SMMC-7721 | cell growth or viability, MTT | 20 µM | inhibition | 25.1%
COc1cc(/C=C/c2cc(/C=C/c3cccnc3)[nH]n2)ccc1O | CHO-K1 | cell growth or viability, MTT | 72 h | IC50 | 13.2 µM
Cc1cc(Nc2ccc(C(=O)N/N=C/C3CCCCC3)cc2)c2cccc(O)c2n1 | SMMC-7721 | cell growth or viability, MTT | 20 µM | inhibition | 26.3%

SMILES | cell line | assay | conditions | endpoint | result
Cc1cc2c(cc1N1C(=O)c3cccc4c(CCCO)ccc(c34)C1=O)n(C)c(=O)n2C (racemic) | CHL-1 | cell growth or viability, resazurin |  | GI50 | 7.4 µM
Clc1ccc(Cn2c(-c3ccc(Cl)cc3)nc3ccccc32)cc1 | human Rhabdomyosarcoma cell | cell growth or viability, MTT |  | IC50 | 9.67 µM
Cc1cc(Nc2ccc(C(=O)N/N=C/c3ccnc(Cl)c3)cc2)c2cccc(O)c2n1 | SMMC-7721 | cell growth or viability, MTT | 20 µM | inhibition | 19.8%
Cc1ccc2nc(-c3cc(Br)ccc3O)[nH]c2c1 | human Rhabdomyosarcoma cell | cell growth or viability, MTT | 48 h | IC50 | 10.4 µM
C/C(=N\O)c1ccc(-c2cccc(O)c2)c(Cl)c1O | NCI-H1299 | cell growth or viability, MTT | 30 µM, 48 h | viability | 22%
Cc1cc(Nc2ccc(C(=O)N/N=C/c3cccc(Oc4ccccc4)c3)cc2)c2cccc(O)c2n1 | SMMC-7721 | cell growth or viability, MTT | 20 µM | inhibition | 37.6%
FC(F)(F)SCCOc1ccc(Oc2ccccc2)cc1 | Vero | cell growth or viability | 72 h | CC50 | > 20 µM
Fc1cccc(Cl)c1-c1nc2ccccc2[nH]1 | human Rhabdomyosarcoma cell | cell growth or viability, MTT | 48 h | IC50 | > 100 µM
C/C(=N\O)c1ccc(-c2ccc(C(F)(F)F)cc2)c(Cl)c1O | NCI-H1299 | cell growth or viability, MTT | 30 µM, 48 h | viability | 89%
N[C@@H]1CCCN(c2c(/C=C3\SC(=O)NC3=O)cccc2-c2ccccc2)C1 | U-266 | cell growth or viability, thymidine uptake |  | GI50 | 4.27 µM
C[C@@H](Oc1cc(-c2cnn(C3CCNCC3)c2)cnc1N)c1c(Cl)ccc(F)c1Cl | NCI-H3122 | cell growth or viability, MTT | 0.008 µg/mL, 72 h | inhibition | 18.1%
C=C(F)C(=O)N1CCN(c2nc(OC[C@@H]3CCCN3C)nc3c2CCN(c2cccc4cccc(Cl)c24)C3)C[C@@H]1CC#N | NCI-H1437 | cell growth or viability, resazurin | 72 h | GI50 | 3.68 µM
COc1cc(/C=C/C(=O)/C=C(O)/C=C/c2ccnc3ccccc23)ccc1O | CHO-K1 | cell growth or viability, SRB | 72 h | IC50 | 19.3 µM
Cc1ccc(NC(=O)NCc2ccc3c(c2)CN(C2CCC(=O)NC2=O)C3=O)cc1Cl (stereo not drawn) | MHHCALL4 | cell growth or viability, ATP luminescence |  | EC50 | 0.0019 nM
C/C(=N\O)c1ccc(-c2ccc(O)c(Cl)c2)c(Cl)c1O | NCI-H1299 | cell growth or viability, MTT | 30 µM, 48 h | viability | 80%
O=C(/C=C(O)/C=C/c1cccnc1)/C=C/c1c[nH]c2ccccc12 | CHO-K1 | cell growth or viability, MTT | 72 h | IC50 | 9.2 µM
CC(=O)c1cccc(N=Nc2c(C(=O)O)cc(O)c(O)c2O)c1 | RAW264.7 | TNF-α release, inhibitor, ELISA | 10 µM, LPS-stimulated | inhibition | 48%
O=C1CCC(N2Cc3cc(CNC(=O)C(F)(F)c4ccc(Cl)cc4)ccc3C2=O)C(=O)N1 (stereo not drawn) | MHHCALL4 | cell growth or viability, ATP luminescence |  | EC50 | 4.13 nM
COc1cc(Nc2nccc(-c3cnn4nc(OC)ccc34)n2)cc(C(F)(F)F)c1 | NCI-H1437 | cell growth or viability, ATP luminescence |  | IC50 | 0.75 µM
Cc1ccc2nc(-c3ccc4c(c3)OCO4)[nH]c2c1 | human Rhabdomyosarcoma cell | cell growth or viability, MTT | 48 h | IC50 | > 100 µM
C/C(=N\O)c1ccc(-c2ccc(C#N)cc2)c(Cl)c1O | NCI-H1299 | cell growth or viability, MTT | 30 µM, 48 h | viability | 75%
